Screening results (PubChem)
Arbovirus anti = antivirals against arbovirus infection. arbovirus infection cell-based antiviral screen. inhibition, % at 10 µM. 200,000 tested, 0.37% active. AID 1251; in the data active = inhibition above about 30%
TNAP inh hi DEA = blocks human TNAP under high phosphate acceptor concentration; purified TNAP, CDP-star luminescence, 1 M DEA; inhibition, % at 20 µM; 200,000 tested, 0.03% active; P05186;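 active = over 50% inhibition of tissue-nonspecific alkaline phosphatase at 20 µM in the single-dose screen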;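 also: plate controls were DMSO wells for no effect and EDTA-quenched wells as full inhibition for full effect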
Target sequence (P05186 whole entry, looked up): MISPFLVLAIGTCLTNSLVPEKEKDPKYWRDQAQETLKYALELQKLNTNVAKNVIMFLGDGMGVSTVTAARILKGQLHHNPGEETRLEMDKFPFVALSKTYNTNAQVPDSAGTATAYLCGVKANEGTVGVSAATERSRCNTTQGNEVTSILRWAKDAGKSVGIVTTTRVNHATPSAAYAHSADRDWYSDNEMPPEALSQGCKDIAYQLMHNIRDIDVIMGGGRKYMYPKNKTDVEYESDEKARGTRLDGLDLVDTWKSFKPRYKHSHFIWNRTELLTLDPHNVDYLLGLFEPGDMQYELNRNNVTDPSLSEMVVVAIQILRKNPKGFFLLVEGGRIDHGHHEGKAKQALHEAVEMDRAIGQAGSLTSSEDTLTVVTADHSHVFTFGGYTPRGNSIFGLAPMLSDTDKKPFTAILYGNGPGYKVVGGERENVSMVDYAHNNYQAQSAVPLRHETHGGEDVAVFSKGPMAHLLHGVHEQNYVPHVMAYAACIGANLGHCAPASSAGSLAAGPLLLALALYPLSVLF
TNAP act hiacc = increases human TNAP activity under high phosphate acceptor concentration. 200,000 tested, under 10 active. purified TNAP, CDP-star luminescence, 1 M DEA, 30 min; hits give high values; 0 = EDTA background, 1 = DMSO-only activity. activation factor at 20 µM. AID 1136;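 active = activation factor at least 2 at 20 µM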
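system = human TNAP | amount = enzyme diluted 1/800 final | reagent = 100 µM CDP-star substrate | signal = luminescent substrate turnover signal | dosing = one dose, 20 µM | benchmarks = EDTA negative control, DMSO positive control | measure = activation factor | timing = 30 min reaction, room temperature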
WT yeast gro inh = growth inhibition of WT yeast, mitochondrial fusion screen | AID 1362 | mitochondrial fusion phenotypic screen, WT strain | 190,000 tested, 2.1% active | inhibition, % at 10 µM; in the data active = inhibition above about 58%; tested in S. cerevisiae
TNAP inh no acc = blocks human TNAP activity with no phosphate acceptor present; P05186; purified TNAP, CDP-star luminescence, 30 min; inhibition, % at 20 µM; 200,000 tested, 0.26% active; AID 1012;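 active = tissue-nonspecific alkaline phosphatase inhibition above about 50% at 20 µM in the single-dose screen, limit read from the data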;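 also: 0% = DMSO negative control and 100% = EDTA positive control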
* = called active by the depositor. Rows were chosen to be rich in hits. Some 2.6% of all compounds tested hit in one or more screens of this group.

SMILES	Arbovirus anti	TNAP inh hi DEA	TNAP act hiacc	WT yeast gro inh	TNAP inh no acc
Cc1cc(SCC(=O)c2cc(C)n(C)c2C)nc2ccccc12	-9.0	-6.6	1.1	2.8	-4.1
O=C(COC(=O)C1(c2ccc(F)cc2)CCCC1)Nc1ncc(C(F)(F)F)cc1Cl	6.3	-1.7	1	55.6	4.8
CCOC(=O)c1c(C)n(-c2ccc(C)cc2)c2ccc(OCC(O)CN3CCN(C)CC3)cc12 (stereo not given)	-33.9	-4.9	1	92.3*	-24.7
Cc1cc(C)n(CC(O)Cn2c3ccccc3c3ccccc32)n1 (stereo not given)	-11.9	-4.7	1	5.2	-5.1
COC(=O)C(C)Oc1ccc2c3c(c(=O)oc2c1)CCCCC3 (stereo not given)	-0.3	-4.1	1	3.3	-6.3
O=C1c2ccccc2CCC12N=NCC2c1ccc(Cl)cc1 (stereo not given)	3.6	-2.4	1	6.0	-6.7
CC(C)c1nc(SCC(=O)Nc2cccc(S(N)(=O)=O)c2)n[nH]1	1.1	-1.9	1	6.8	57.0*
COC(=O)C1=C(CSCc2ccccc2)NC(=O)NC1c1cc(C)ccc1C (stereo not given)	2.8	-4.8	1	-3.5	-8.2
CCOC(=O)C1=C(N)N2C(=O)CSC2=C(C(=O)OC)C1	-2.5	-1.1	1	2.4	-18.9
N#Cc1ccc(NC(=O)Nc2ccc(Cl)cc2)cc1	-16.1	1.9	1	63.1*	0.0
CCN(CC)C(=O)Oc1ccc2ccccc2c1Br	9.9	-0.7	1	30.2	-10.2
CNc1ncc(C(=O)c2ccc(Cl)c(Cl)c2)s1	-10.2	-2.6	1	19.1	2.6
CCOC(=O)C1=CN(c2cccc(F)c2)C=C(C(=O)OCC)C1c1cc(OC)c(O)c([N+](=O)[O-])c1	-20.4	6.7	0.9	87.8*	7.7
COCCN1C(=O)C(O)=C(C(=O)c2ccco2)C1c1cccc(Oc2ccccc2)c1 (stereo not given)	-11.8	-1.2	1	7.1	-1.7
CCc1c(C)sc2nc(C(C)C)nc(SCC(=O)N3CCc4ccccc4C3)c12	-16.8	1.7	1	61.2*	-3.5
COc1ccccc1-n1cnc2sc(-c3ccccc3)cc2c1=O	9.6	-2.6	1	75.0*	-8.4
c1coc(CN(Cc2ccco2)c2ncnc3c2oc2ccccc23)c1	-13.7	-2.1	1	53.4	-7.6
Cc1ccccc1Cn1c(Cc2ccccc2)nc2ccccc21	-28.7	-4.5	1	77.0*	-7.0
CCCNc1nc(OCC(F)(F)F)nc(OCC(F)(F)F)n1	-10.2	-4.5	1	-3.7	-9.3
O=C(Nc1nnc(-c2ccc3c(c2)CCCC3)o1)c1ccccc1	-17.3	-3.9	1	74.7*	-25.3
O=C(NCc1ccc(Cl)cc1)c1ccccc1Oc1ccccc1	-31.0	-10.0	1.1	60.5*	-1.5
Cc1nn(CC(O)Cn2c3c(c4ccccc42)CCN(C)C3=O)c(C)c1Br (stereo not given)	36.3*	-6.7	1.1	10.6	-6.0
COc1cc(/C=C/C(=O)Nc2cc(C(F)(F)F)ccc2Cl)cc(OC)c1OC	-1.4	2.2	1	51.2	-1.8
Cc1cccc(OCCCCCn2ccnc2)c1	4.7	0.6	1	11.8	-3.9
Cc1ccc(S(=O)(=O)Nc2ccccc2CNc2ccc(Br)cn2)cc1	-26.1	2.9	1	65.0*	-2.5
SMILES	Arbovirus anti	TNAP inh hi DEA	TNAP act hiacc	WT yeast gro inh	TNAP inh no acc
CC1(C)CC(=O)C=C(NCc2ccccc2)C1	1.8	-1.4	1	19.6	-9.4
COCCn1c(-c2ccccc2)cnc1SCC(=O)Nc1cccc2ccccc12	37.6*	0.1	1	20.4	-17.0
CCOC(=O)C1=C(C)Nc2sc(C(=O)c3ccc(F)cc3)c(N)c2C1c1ccc(C(=O)OC)cc1 (stereo not given)	-3.6	1.7	1	86.6*	-16.9
Cc1ccccc1NC1=C(Cl)C(=O)OC1OC(=O)c1ccccc1C (stereo not given)	-2.0	-4.5	1	68.1*	-8.0
Cc1ccc(NC(=O)N2N=C(c3ccc(F)cc3)CC2c2ccc(F)cc2)cc1 (stereo not given)	14.9	-6.5	1.1	77.4*	-9.3
CC1Cc2ccccc2N1C(=O)CN1CCC(C(N)=O)CC1 (stereo not given)	7.2	-4.4	1	1.1	-10.1
COc1ccc(-c2nnc(-c3ccc(Br)o3)o2)cc1OC	34.4*	-2.9	1	4.7	4.4
O=C(N/N=C/c1cccc(O)c1)c1ccc(COc2ccccc2Br)cc1	-16.8	-8.2	1.1	79.8*	-7.0
